Source: ChEMBL document CHEMBL1154285, “Meroterpenes from Dichrostachys cinerea inhibit protein farnesyl transferase activity” (J Nat Prod, 2009)

Tests used:
[1] = Inhibition of rat farnesyl transferase after 30 mins
Outline: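 Rat PFTase at 10 nM, added last to start the reaction, in 50 mM Tris/HCl pH 7.5 with 5 mM MgCl2, 5 mM DTT, 0.1 mM ZnCl2 and 0.2% octyl-β-D-glucopyranoside. Substrates were 10 µM GCVLS-dansyl and 10 µM farnesyl pyrophosphate. Compounds from 0.3 nM to 100 µM, 1% DMSO final, in triplicate. Incubation 30 min at 37 °C; fluorescence read at ex 340/em 505 nm. IC50 from sigmoidal dose-response fit.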

[2] = Cytotoxicity against human WM266.4 cells after 72 hrs by ATP lite assay; format: functional, WM 266-4
Outline: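 Metastatic melanoma WM 266-4 cells (ATCC), 5000 per well, in RPMI with 10% FBS, 50 µg/mL streptomycin and 50 U/mL penicillin. Compounds were present for 72 h at 1% DMSO final, in triplicate. Viability was read by ATPLite luminescence. IC50 from sigmoidal dose-response fit.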

| Compound | IC50 [1] [µM] | Activity [2] [µM] |
| --- | --- | --- |
| C=C1[C@@H](O)C[C@H]2[C@](C)(CO)CCC[C@]2(C)[C@H]1C[C@@H]1C(C)=CC[C@H]2C(=O)C(OC)=CC(=O)[C@@]12c1cc(=O)c2c(O)cc(O)cc2o1 [DICHROSTACHINE A] | 10 | >10 |
| C=C1[C@@H](O)C[C@H]2C(C)(C)C[C@H](O)C[C@]2(C)[C@@]1(O)C[C@@H]1C(C)=CC[C@H]2C(=O)C(OC)=CC(=O)[C@@]12c1cc(=O)c2c(O)cc(O)cc2o1 [DICHROSTACHINE D] | 86 | >10 |
| C=C1[C@@H](O)C[C@@H]2[C@](C)(CCC[C@@]2(C)C(=O)O)[C@H]1C[C@@H]1C(C)=CC[C@H]2C(=O)C(OC)=CC(=O)[C@@]12c1cc(=O)c2c(O)cc(O)cc2o1 [DICHROSTACHINE E] | 40 | >10 |
| C=C1[C@@H](O)C[C@@H]2[C@](C)(CCC[C@@]2(C)C=O)[C@H]1C[C@@H]1C(C)=CC[C@H]2C(=O)C(OC)=CC(=O)[C@@]12c1cc(=O)c2c(O)cc(O)cc2o1 [DICHROSTACHINE H] | 1.8 | >10 |
| C=C1C(=O)C[C@H]2C(C)(C)CCC[C@]2(C)[C@H]1C[C@@H]1C(C)=CC[C@H]2C(=O)C(OC)=CC(=O)[C@@]12c1cc(=O)c2c(O)cc(O)cc2o1 [DICHROSTACHINE L] | 3.2 | >10 |
| C=C1C(=O)C[C@H]2C(C)(C)C[C@H](O)C[C@]2(C)[C@@]1(O)C[C@@H]1C(C)=CC[C@H]2C(=O)C(OC)=CC(=O)[C@@]12c1cc(=O)c2c(O)cc(OC)cc2o1 [DICHROSTACHINE N] |  | 2.8 |
| C=C1[C@@H](O)C[C@H]2C(C)(C)CCC[C@]2(C)[C@H]1C[C@@H]1C(C)=CC[C@H]2C(O)C(=O)C=C[C@@]12c1cc(=O)c2c(O)cc(O)cc2o1 (stereo not given in full) [DICHROSTACHINE P] | 7 | >10 |
| NC(=O)N1CCC(CC(=O)N2CCC([C@H]3c4ncc(Br)cc4CCc4cc(Cl)cc(Br)c43)CC2)CC1 [LONAFARNIB] | 0.1 | >10 |

Now from value to molecule, other results behind:

| IC50 [1] [µM] | Compound | Activity [2] [µM] |
| --- | --- | --- |
| 17 | COC1=CC(=O)[C@@]2(c3cc(=O)c4c(O)cc(O)cc4o3)[C@H](C[C@]3(O)[C@@]4(C)C[C@@H](O)CC(C)(C)[C@@H]4CC[C@@]3(C)O)C(C)=CC[C@H]2C1=O | >10 |
| 40 | C=C1[C@@H](O)C[C@H]2C(C)(C)C[C@H](O)C[C@]2(C)[C@H]1C[C@@H]1C(C)=CC[C@H]2C(=O)C(OC)=CC(=O)[C@@]12c1cc(=O)c2c(O)cc(O)cc2o1 [DICHROSTACHINE B] | >10 |
| 5.7 | C=C1[C@@H](O)C[C@H]2C(C)(C)CCC[C@]2(C)[C@H]1C[C@@H]1C(C)=CC[C@H]2C(=O)C(OC)=CC(=O)[C@@]12c1cc(=O)c2c(O)cc(O)cc2o1 [DICHROSTACHINE C] | >10 |
| 3 | C=C1C(=O)C[C@H]2C(C)(C)CCC[C@]2(C)[C@H]1C[C@@H]1C(C)=CC[C@H]2C(=O)C(OC)=CC(=O)[C@@]12c1cc(=O)c2c(O)cc(OC)cc2o1 [DICHROSTACHINE M] | 3.1 |
| 25 | C=C1[C@@H](O)C[C@H]2C(C)(C)CCC[C@]2(C)[C@H]1C[C@@H]1C(C)=CC[C@H]2C(O)C(OC)=CC(=O)[C@@]12c1cc(=O)c2c(O)cc(O)cc2o1 (stereo not given in full) [DICHROSTACHINE O] | >10 |
